Legend:
[1] = cited from earlier work
[2] = system: neutrophils; settings: cited from earlier work
[3] = system: CXCR1; assay: Calcium mobilization in HEK293/CXCR1 cells; format: cell-based, human; settings: Indo-1; Fig. 7A-B
Outline: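 CXCR1-transfected HEK293 cells were loaded with 5 µM Indo-1-AM in 5 µM pluronic F-127/PBS for 30 min at RT. They were washed in cold PBS, spun at 200 × g for 10 min at 4 °C and suspended in PBS with calcium and magnesium. Stimulation followed baseline recording. Flow cytometric [Ca2+]i was read as the 405:485 nm emission ratio with 351 nm excitation. Three independent experiments.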

[4] = system: neutrophils; assay: Calcium mobilization of neutrophils; format: cell-based, human
[5] = system: CXCR2; assay: CXCR2 surface expression on monocytes; format: cell-based, human; settings: Supporting information Fig. 2
[6] = system: P2X7; settings: LL-37; ref [14]; cited from earlier work
[7] = system: neutrophils; settings: ref [13]; cited from earlier work
[8] = system: monocytes; assay: Calcium mobilization in monocytes; format: cell-based, human
Outline: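 Peripheral blood monocytes (kit-isolated from PBMC, CD14-checked) or THP-1 cells at 10^7/mL were loaded with 5 µM Indo-1-AM for 7 min at 37 °C, then held 10 min at RT and washed in cold PBS. Cells were run at 2×10^6/mL in KRP (PBS, 1.5 mM CaCl2, 1.5 mM MgSO4). After baseline they got a first stimulus, then a second. Flow cytometry used 351 nm excitation and the 405:485 nm ratio, gating live cells. Three independent experiments.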

[9] = system: CXCR2; assay: CXCR2 surface expression on neutrophils, flow cytometry; format: cell-based, human
[10] = system: CXCR2; assay: Confocal analysis of CXCR2 internalization in neutrophils; format: cell-based, human; settings: LL-37 5 µM or CXCL8 50 nM, 1 h, 37°C; Fig. 8
Outline: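 Neutrophils came from citrated donor blood by dextran sedimentation and Ficoll gradient. […] Cells were fixed in 2% paraformaldehyde, permeabilised with saponin and blocked with human serum. Anti-CXCR1 or anti-CXCR2 mAb (4°C), then Alexa 488 anti-mouse IgG, DAPI mount, confocal imaging; three independent experiments.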

## LL-37: ~4.5 kD active α-helical peptide, C-terminal domain of human cathelicidin hCAP18
[1]; ref [7]
  wound neovascularization: promotes wound neovascularization
[1]; ref [8]
  re-epithelialization of healing skin: re-epithelialization of healing skin
[2]; ref [3], [9], [10]
  migration of neutrophils: migration of human peripheral monocytes, neutrophils
[2]; ref [9]
  neutrophil migration (literature): induces neutrophil migration
[3]
  calcium mobilization in CXCR1 transfected HEK293 cells: only CXCL8 gave a response
[4]; LL-37 1 µM, 2.5 µM, 5 µM, 10 µM, Indo-1, Fig. 3A
  [Ca2+]i pattern, dose response: a rapid rise followed by a slightly declining plateau region
[4]; LL-37, 600s recording time, Fig. 3A
  [Ca2+]i duration: sustained calcium mobilization over the 600s recording time
[4]; LL-37, Fig 3A
  return of Ca2+ response to baseline, neutrophils: returns to baseline for THP-1 cells, but not for neutrophils and monocytes
[4]; PBS without calcium and magnesium, LL-37 5 µM, WKYMVm 5 µM, ATP 5 µM, Fig. 3C
  calcium flux response in the absence of extracellular Ca2+: only the WKYMVm peptide is capable of generating a calcium flux response
[5]
  CXCR2 down-regulation on monocytes: down-regulate CXCR2
[6]
  IL-1β processing and release from monocytes: induce IL-1β processing and release from monocytes
[7]
  inhibition of spontaneous neutrophil apoptosis: potent inhibitor of spontaneous neutrophil apoptosis
[8]; LL-37, Fig. 7D
  return of Ca2+ response to baseline, monocytes: returns to baseline for THP-1 cells, but not for neutrophils and monocytes
[8]; LL-37 first, then ATP, Fig. 7D
  cross-block of ATP stimulated calcium mobilization in monocytes: neither ATP nor WKYMVm cross-block LL-37 stimulated calcium mobilization and vice versa
[8]; LL-37 first, then WKYMVm, Fig. 7D
  cross-block of WKYMVm stimulated calcium mobilization in monocytes: neither ATP nor WKYMVm cross-block LL-37 stimulated calcium mobilization and vice versa
[8]; LL-37 stimulated
  calcium mobilization in monocytes: stimulates calcium mobilization
[9]; LL-37 5 µM, at 3h, p<0.001, Fig. 1B, four independent experiments
  down-regulation of CXCR2 in time course compared to untreated controls: 50%
[9]; LL-37 10 µM, 3h
  CXCR2 surface expression at 10 µM: a further reduction was observed at 10 µM
[10]
  CXCR2 translocation (internalization): translocation of CXCR2 but not CXCR1 to the cytoplasmic granules
